# Sampled rows, rich in hits. Any-hit rate of the full collection: about 11%.
# WT yeast gro inh: growth inhibition of WT yeast, mitochondrial fusion screen | mitochondrial fusion phenotypic screen, WT strain | 2.1% of 190,000 active | inhibition, % at 10 µM; in the data active means inhibition above about 58%; tested in S. cerevisiae
# G6PDH counter: inhibits Leuconostoc G6PDH, flagging false hits in G6PDH-based assays | 0.12% of 200,000 active | Purified L. mesenteroides G6PDH, diaphorase/resazurin coupled fluorescence, 45 min | inhibition, % at 5 µM
# Lmaj promast: Leishmania major promastigote growth inhibition | 9% of 200,000 active | inhibition, % at 10 µM | Leishmania major promastigotes, resazurin fluorescence viability | AID 1063;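 further: promastigotes grown with compound for 44 hours at 28 °C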
# Diaph act CS: activates diaphorase or chemically reduces, flagging diaphorase assay artifacts; Diaphorase/resazurin coupled assay, resorufin fluorescence, 16 min; active compounds read high; 1 = vehicle wells, 0 = NADH-free wells; activation factor at 20 µM; 0.005% of 190,000 active; AID 1229;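 active means diaphorase activity raised at least twofold by the compound at 20 µM; inactive means activation factor below 2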
#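 Test system: Clostridium kluyveri diaphorase, purified enzyme; input: enzyme 0.07 U/mL final; buffer or medium: 50 mM HEPES pH 7.4 with 4.542 mM MgCl2, 0.005% Tween 20; also added: 0.114 mM NADH and 0.1 mM resazurin, final amounts; schedule: 16 min enzyme reaction, ambient temperature; technique: fluorescence of resorufin, 544 nm excitation, 590 nm emission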
# Diaph inh CS: diaphorase inhibition or chemical oxidation counter-screen | AID 1217 | inhibition, % at 20 µM | diaphorase resazurin-to-resorufin fluorescence, NADH, 16 min; bacterial (C. kluyveri) enzyme, not human | 0.69% of 190,000 active;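 active means primary screen inhibition at 20 µM above a set limit, cut at about 50% in these data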;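 further: plate controls were DMSO with full reaction for no effect and wells lacking NADH for full effect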
#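 System: Diaphorase enzyme from Clostridium kluyveri | Amount: Enzyme working solution with 0.14 U/mL diaphorase | Benchmarks: No-NADH positive control and DMSO neutral control | Signal: Fluorescence of resorufin formed from resazurin, Ex 544/Em 590 nm | Schedule: 16-min room-temperature incubation before reading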
# Numbers without * were called inactive; . = no result shown. Unless noted, no stated cut-off is given here; in the data, active means inhibition above about 50%; inactive means the rest.
SMILES,WT yeast gro inh,G6PDH counter,Lmaj promast,Diaph act CS,Diaph inh CS
CN(C)CCCC(=O)c1ccc2c(c1)OCO2,-6,-2,8,0.9,14
NC(=S)N/N=C/c1ccc(-c2cc(Cl)ccc2Cl)o1,72*,4,100*,0.7,35
COc1ccc(F)cc1C(=O)C1CCCN(C(=O)c2cccc(N(C)C)c2)C1 (configuration not stated),15,2,1,0.8,20
O=C(NN1C(=O)c2ccccc2NC1c1ccco1)c1ccccc1 (configuration not stated),1,3,-7,0.9,9
Clc1ccccc1CN1CCN(/N=C/c2ccncc2)CC1,41,1,3,1.1,-14
Cc1noc(C)c1S(=O)(=O)Nc1ccc(C(=O)N2CCN(c3cccc(Cl)c3)CC2)cc1,15,-3,-5,0.8,18
COc1cc(C2c3[nH]c4ccccc4c3CCN2Cc2cn(C)nc2C)ccc1F (configuration not stated),13,10,29,0.9,6
Cc1cc(NCc2ccccc2)nc2ccccc12,16,3,53*,0.8,16
O=C(Nc1ccc(C(=O)Oc2ccccc2)c(O)c1)c1ccccc1,17,0,-8,0.8,19
COc1ccc2nc(Nc3nc(C)c(CCC(C)C)c(=O)[nH]3)nc(C)c2c1,-64,1,99*,1,3
Cc1ccc(NC(=S)N2CCn3cccc3C2c2cccnc2)cc1 (configuration not stated),0,5,81*,0.8,23
Cc1cc(C)cc(-c2nnc(SCc3ccc(C(=O)O)cc3)o2)c1,-1,15,4,.,.
COc1ccc(N(CCN2C(=O)c3ccccc3C2=O)C(=O)c2cccc([N+](=O)[O-])c2)cc1,13,24,-1,0.9,6
CCOC(=O)C1=C(C)Nc2ccccc2N=C1NC(=O)C(CC)c1ccccc1 (configuration not stated),-3,-1,2,0.9,9
CC(C)n1nc(C(=O)Nc2ccccc2N2CCOCC2)c2ccccc2c1=O,-17,-5,87*,1,-2
O=C(N/N=C/c1ccc(Br)o1)c1ccc2c(c1)OCCO2,5,-7,0,1,0
CC(=O)c1c(C)[nH]c(C(=O)Nc2nc(-c3ccc(-c4ccccc4)cc3)cs2)c1C,12,6,97*,0.8,22
O=C(Cc1ccc(Cl)cc1)NNS(=O)(=O)c1ccc([N+](=O)[O-])cc1,1,20,68*,0.9,7
COc1ccc(Oc2nc(-c3ccccn3)ncc2OC)cc1,33,25,16,1,4
CCCOC(=O)c1ccc(-c2ccc(C=O)o2)cc1,2,8,44,0.8,19
CCOC(=O)c1c(C)[nH]c(C)c1C(=O)COC(=O)c1cc2ccccc2cc1OC,5,13,64*,0.7,26
CC(C)(C)CC(C)(C)NC(=O)CSCC(=O)Nc1ccc2ccccc2c1,68*,10,16,0.8,19
O=C1C(Nc2cccc(O)c2)=C(N2CCCCC2)C(=O)c2ccccc21,1,59*,98*,0.9,10
Cc1cccc(Cn2cc(/C=C/[N+](=O)[O-])c3ccccc32)c1,-20,-6,77*,0.8,22
Cc1cc(C)nc(NC(=O)/C=C/c2ccccc2Cl)c1,64*,-29,7,0.8,16
SMILES,WT yeast gro inh,G6PDH counter,Lmaj promast,Diaph act CS,Diaph inh CS
COC(=O)c1cc(C(=O)OCC(=O)NCc2ccc3c(c2)OCO3)cc([N+](=O)[O-])c1,-21,-1,-3,0.9,10
Cc1ccc(NC(=O)CCC(=O)OCC(=O)c2ccc(Oc3ccc([N+](=O)[O-])cc3)cc2)cc1C,66*,-6,-10,0.8,19
Cc1cccc(-n2nc(C)c3c(C(=O)O)cc(-c4cccs4)nc32)c1,2,5,-1,0.5,52*
CC(C)N1CCc2c(sc(NC(=O)c3cc4cc([N+](=O)[O-])ccc4s3)c2C(N)=O)C1,-11,-4,100*,0.3,67*
C/C(=C\C(=O)c1ccncc1)Nc1ccccc1O,-17,4,57*,1,4
N#C/C(=C\c1ccc(N2CCOCC2)o1)c1nc2ccccc2[nH]1,4,20,26,0.8,24
O=C(NCCNc1ccc([N+](=O)[O-])cc1C(F)(F)F)c1ccccc1F,0,5,42,0.9,8
COc1ccc(C2=CC(=O)CC(c3ccccc3)C2)cc1 (configuration not stated),35,7,59*,0.8,17
O=C(O)c1ccc(Cl)c2c1C1C=CCC1C(c1ccccn1)N2 (configuration not stated),14,13,-16,0.4,56*
COCCn1c(NC(=S)NC(=O)C2CC2)cc(=O)[nH]c1=O,-19,-7,8,0.4,61*
Cc1nn(-c2ccccc2)c(C)c1/C=N/NC(=O)c1cc(C(C)(C)C)[nH]n1,-1,10,8,1,-5
COc1ccc(C2CC(=O)Oc3c2c(=O)n(C)c2ccccc32)c(OC)c1OC (configuration not stated),-14,2,-5,.,.
Cc1cccc(N2CSC3=C(C#N)C(c4ccc(C)o4)CC(=O)N3C2)c1 (configuration not stated),8,12,-3,0.4,64*
Cc1ccc(S(=O)(=O)NCc2ccc(/C=C(/C#N)C(=O)NCc3ccccc3)o2)cc1,-16,0,70*,0.8,19
CC1CCc2c(C(=O)Nc3ccc(OC(F)(F)F)cc3)csc2C1 (configuration not stated),35,-8,-5,1,4
COc1ccc2c(c1)sc(=N)n2C,4,-2,101*,1,-2
C=CCSc1nnc(NC(=O)COc2ccc3ccccc3c2)s1,86*,6,-5,1,2
Cc1ccc(OCC(O)Cn2c(=N)n(Cc3ccccc3)c3ccccc32)cc1 (configuration not stated),-2,-1,100*,0.9,7
Cc1noc(C)c1CSc1nnc2scc(-c3ccc(Cl)cc3)n12,9,12,29,0.9,5
CC(Oc1ccccc1)C(=O)N=Nc1c(O)[nH]c2ccc([N+](=O)[O-])cc12 (configuration not stated),0,-3,12,0.8,24
Cc1ccc(Nc2nc(-c3sc(NC(=O)c4ccco4)nc3C)cs2)cc1,13,-34,61*,0.9,9
N#C/C(=C\c1cc(Cl)cc(Cl)c1O)C(=O)NC1CCCCC1,19,16,1,0.8,23
CCOC(=O)c1c(-c2ccc(OC)c(OC)c2)csc1NC(=O)C1CCCO1 (configuration not stated),3,1,100*,1,3
Cc1c(NS(=O)(=O)c2ccc(N3CCN(C)CC3)c([N+](=O)[O-])c2)c(=O)n(-c2ccccc2)n1C,1,8,-2,1,-1
COc1cc(NCCCCCCCN)c2ncccc2c1,31,53*,100*,0.8,17

# From PubChem
